These results are taken from ChEMBL document CHEMBL3112561, “Small molecule disruptors of the glucokinase-glucokinase regulatory protein interaction: 2. Leveraging structure-based drug design to identify analogues with improved pharmacokinetic profiles” (J Med Chem, 2014).

The test system of data set [1] is Plasma. Kind of data set: Unbound plasma concentration in insulin-resistant db/db mouse at 100 mg/kg, po measured at 6 hrs. It counts as ADME, organism-based. Details: dose 100 mg/kg, route oral; call rule not given here. Particulars: in vivo. An outline of the steps:
(§1)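 Fed db/db mice dosed orally (10, 30, 100 mg/kg) in 2% HPMC/1% Tween 80 vehicle, pH 2.2 (MSA), gavaged at 9:00 AM. A 15 μL whole-blood sample taken at 6 h post-dose for drug exposure, reported as unbound plasma concentration.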

Data set [2] is described as follows: Volume of distribution at steady state in C57Bl6 mouse at 2 mg/kg, iv. It counts as ADME, organism-based. Set-up: dose 2 mg/kg, route intravenous. The conditions noted are these: in vivo, read-out: Vdss. In short, it runs like this:
(§2)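 Intravenous PK at 2 mg/kg in 100% DMSO; steady-state volume of distribution derived from plasma profile.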

Data set [3] in a line: Mean residence time in C57Bl6 mouse at 10 mg/kg, po. It counts as ADME, organism-based. Details: dose 10 mg/kg, route oral. Particulars: in vivo. In short, it runs like this:
(§3)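 Oral PK at 10 mg/kg in 1% Tween 80, 2% HPMC, 97% water, […]; mean residence time from plasma profile.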

Data set [4] can be described thus: Oral bioavailability in C57Bl6 mouse at 10 mg/kg. The conditions noted are these: in vivo. Type of data set: ADME, organism-based.
Data set [5] is described as follows: Oral bioavailability in rat at 10 mg/kg. It counts as ADME, organism-based. Particulars: in vivo.
The test system of data set [6] is Plasma. Description: Unbound plasma concentration in insulin-resistant db/db mouse at 10 mg/kg, po measured at 6 hrs. It counts as ADME, organism-based. Set-up: dose 10 mg/kg, route oral. Particulars: in vivo. An outline of the steps:
as §1

For data set [7], the system named is Mus musculus. Description: Unbound maximum concentration in C57Bl6 mouse at 10 mg/kg, po. Type of data set: ADME, organism-based. Set-up: dose 10 mg/kg, route oral. Particulars: in vivo.
Data set [8] relates to Plasma. Description: Unbound plasma concentration in insulin-resistant db/db mouse at 30 mg/kg, po measured at 6 hrs. It counts as ADME, organism-based. Set-up: dose 30 mg/kg, route oral. The conditions noted are these: in vivo. In short, it runs like this: as §1
The nature of data set [9]: Mean residence time in rat at 10 mg/kg, po. It counts as ADME, organism-based. Set-up: dose 10 mg/kg, route oral. The conditions noted are these: in vivo. An outline of the steps: as §3
Data set [10] is described as follows: Volume of distribution at steady state in rat at 2 mg/kg, iv. Set-up: dose 2 mg/kg, route intravenous. The conditions noted are these: in vivo, read-out: Vdss. Type of data set: ADME, organism-based. In short, it runs like this:
as §2

The subject of data set [11] is Liver microsome. Description: Drug metabolism in human liver microsomes assessed as cleavage of sufonamide. It counts as ADME. (In general: Liver microsomes are vesicles of endoplasmic reticulum, rich in cytochrome P450 enzymes.)
Data set [12] deals with Liver microsome. Description: Drug metabolism in human liver microsomes assessed as oxidation of thiophene ring. Type of data set: ADME.
Data set [13] in a line: Intrinsic clearance in human liver microsomes at 1 uM after 30 mins in presence of NADPH. It counts as ADME. Particulars: read-out: CLH.
Data set [14] concerns the target T1, Glucokinase regulatory protein (Mus musculus, UniProt Q91X44).
T1 sequence (Q91X44 whole entry): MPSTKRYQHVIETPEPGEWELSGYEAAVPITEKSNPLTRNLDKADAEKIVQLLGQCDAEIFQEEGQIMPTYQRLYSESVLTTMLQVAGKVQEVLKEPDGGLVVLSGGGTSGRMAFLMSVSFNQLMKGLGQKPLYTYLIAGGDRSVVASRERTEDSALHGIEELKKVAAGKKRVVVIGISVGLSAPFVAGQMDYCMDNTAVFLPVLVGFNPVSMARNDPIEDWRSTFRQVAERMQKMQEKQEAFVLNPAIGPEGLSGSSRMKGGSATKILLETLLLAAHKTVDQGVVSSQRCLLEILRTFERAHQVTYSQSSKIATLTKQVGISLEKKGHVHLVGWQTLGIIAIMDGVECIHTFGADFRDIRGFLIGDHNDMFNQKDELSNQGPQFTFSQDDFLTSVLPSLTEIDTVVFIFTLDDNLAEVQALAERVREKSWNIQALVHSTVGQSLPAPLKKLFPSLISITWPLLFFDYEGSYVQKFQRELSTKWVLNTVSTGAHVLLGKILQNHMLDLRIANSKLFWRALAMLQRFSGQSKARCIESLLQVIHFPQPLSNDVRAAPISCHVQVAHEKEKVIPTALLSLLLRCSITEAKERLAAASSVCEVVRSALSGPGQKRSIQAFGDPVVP
Description: Induction of GK translocation from nucleus to cytoplasm of mouse hepatocytes preincubated for 20 mins followed by glucose challenge measured after 40 mins by Hoechst 33342 staining-based assay. Type of data set: cell-based, Hepatocyte.

The nature of data set [15]: Intrinsic clearance in rat liver microsomes at 1 uM after 30 mins in presence of NADPH. It counts as ADME. The conditions noted are these: read-out: CLH.
Data set [16] concerns Liver microsome. Kind of data set: Drug metabolism in rat liver microsomes assessed as oxidation of thiophene ring. It counts as ADME.
Data set [17] deals with Liver microsome. Description: Drug metabolism in rat liver microsomes assessed as cleavage of sufonamide. It counts as ADME.
Data set [18] deals with T2, Glucokinase regulatory protein (Homo sapiens, UniProt Q14397).
T2 sequence (Q14397 whole entry): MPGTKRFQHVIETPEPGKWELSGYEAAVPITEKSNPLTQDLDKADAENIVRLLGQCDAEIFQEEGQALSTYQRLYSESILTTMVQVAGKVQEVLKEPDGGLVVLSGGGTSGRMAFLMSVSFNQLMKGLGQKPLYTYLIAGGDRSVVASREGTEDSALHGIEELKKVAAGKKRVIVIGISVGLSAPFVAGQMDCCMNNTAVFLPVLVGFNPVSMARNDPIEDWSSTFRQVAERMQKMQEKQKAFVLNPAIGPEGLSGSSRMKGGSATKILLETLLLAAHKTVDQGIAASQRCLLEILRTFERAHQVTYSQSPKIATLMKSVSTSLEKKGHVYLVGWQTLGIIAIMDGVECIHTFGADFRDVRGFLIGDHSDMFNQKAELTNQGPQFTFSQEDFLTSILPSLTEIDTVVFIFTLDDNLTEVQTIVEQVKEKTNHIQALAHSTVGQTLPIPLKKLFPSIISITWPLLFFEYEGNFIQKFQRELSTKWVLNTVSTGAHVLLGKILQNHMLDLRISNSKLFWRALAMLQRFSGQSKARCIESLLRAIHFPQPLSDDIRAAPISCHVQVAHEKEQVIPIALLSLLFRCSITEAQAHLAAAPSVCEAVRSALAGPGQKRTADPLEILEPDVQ
Kind of data set: Inhibition of fluorescein-labeled human GK interaction with biotin-labeled human GKRP incubated for 20 mins prior to addition of fluorescein-labeled GK measured after 2 to 4 hrs by Alpha Screen assay. (In general: Bead proximity is the source of the signal in Alpha formats.)

Data set [19] has as its system Mus musculus. Kind of data set: Antidiabetic activity in insulin-resistant db/db mouse assessed as reduction of fed blood glucose level at 100 mg/kg, po measured at 6 hrs relative to vehicle-treated control. It counts as functional. Details: scale not given: the % may be the effect or the level left.
Data set [20] relates to Mus musculus. Kind of data set: Antidiabetic activity in insulin-resistant db/db mouse assessed as reduction of fed blood glucose level at 100 mg/kg, po measured at 8 hrs relative to vehicle-treated control. Type of data set: functional. Details: scale not given: the % may be the effect or the level left.
For data set [21], the system named is Mus musculus. Kind of data set: Antidiabetic activity in insulin-resistant db/db mouse assessed as reduction of fed blood glucose level at 30 mg/kg, po measured at 6 hrs relative to vehicle-treated control. Type of data set: functional. Set-up: scale not given: the % may be the effect or the level left.
The test system of data set [22] is Mus musculus. Kind of data set: Unbound maximum concentration in C57Bl6 mouse at 100 mg/kg, po. Type of data set: ADME, organism-based. Details: dose 100 mg/kg, route oral. Particulars: in vivo.
In data set [23] the test system is Liver microsome. Kind of data set: Drug metabolism in human liver microsomes assessed as oxidation of bicyclic morpholine ring. Type of data set: ADME.
Data set [24] relates to Liver microsome. Kind of data set: Drug metabolism in rat liver microsomes assessed as oxidation of bicyclic morpholine ring. Type of data set: ADME.
A short description of data set [25]: Fraction unbound in rat plasma at 10 mg/kg, po by rapid equilibrium dialysis method. It counts as ADME, organism-based. Details: dose 10 mg/kg, route oral. In short, it runs like this:
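Plasma fraction unbound measured by rapid equilibrium dialysis.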
(In general: Equilibrium dialysis compares concentrations on both sides of a semipermeable membrane.)

Data set [26] can be described thus: Clearance in rat at 2 mg/kg, iv. It counts as ADME, organism-based. Set-up: dose 2 mg/kg, route intravenous. The conditions noted are these: in vivo.
Data set [27] can be described thus: Ratio of EC50 for induction of GK translocation from nucleus to cytoplasm of mouse hepatocytes to ratio of unbound maximum concentration in C57Bl6 mouse. Set-up: species or system Hepatocyte.

What is called MRT is a mean duration of stay, worked out from the concentration-time curve. What is called bioavailability is dose-corrected exposure relative to a reference, in per cent. By pEC50 is commonly meant the negative decadic logarithm of the EC50, by convention in mol/L. For orientation: pIC50 means the IC50 on a negative log10 scale, so that one unit is a factor of ten. The fraction unbound is the share of the substance not bound to proteins or other matrix. One may read the clearance as a measure of how efficiently the substance is removed, as volume per time.

Structures are written as SMILES. pEC50, pIC50: −log10 of the molar value.

As for `CC#C[C@H]1CN(S(=O)(=O)c2ccc(N)nc2)CCN1c1ccc([C@@](C)(O)C(F)(F)F)cc1`, the “Cp(f)” value in the data set on Plasma [1] amounted to 786 nM; in the data set on Plasma [6], 58 nM; in the data set on Plasma [8] it was 240 nM. Also, the Vd was found to be 1 L/kg in [2] and 1.6 L/kg in [10]. Moreover, the MRT in [3] is 5.3 h; in data set [9], 4.6 h. Also, the values for the bioavailability in [4] and in data set [5] were 39% and 82%, respectively. The fCmax in the data set on Mus musculus [7] amounted to 0.292 µM.

For `C[C@@](O)(c1ccc(N2CCN(S(=O)(=O)c3cccs3)C[C@@H]2CN2[C@H]3COC[C@@H]2[C@H](O)C3)cc1)C(F)(F)F`, the Drug metabolism result with Liver microsome [11], in the data set on Liver microsome [12], in the data set on Liver microsome [16] and in the data set with Liver microsome [17] was “Active” each time. Moreover, the microsomal CLint at 1 µM in data set [13] is 128 µL/min/mg; in data set [15], 118 µL/min/mg. In data set [14], the pEC50 was 5.92. In addition, the pIC50 in data set [18] is 7.85.

For `CC#C[C@H]1CN(S(=O)(=O)c2ccc(N)nc2)CCN1c1ccc(C(O)(C(F)(F)F)C(F)(F)F)cc1`, the Vd in data set [2] is 1.1 L/kg; in data set [10], 3.6 L/kg. Further, the MRT in [3] was found to be 9.2 h; in data set [9], 6.2 h. In addition, the bioavailability came out at 40% in [4] and 75% in [5]. The Activity was 60% in the data set on Mus musculus [19], 56% in the data set on Mus musculus [20] and 47% in the data set on Mus musculus [21]. Besides, the fCmax with Mus musculus [7] was found to be 0.068 µM.

The compound `C[C@H]1COCCN1C[C@H]1CN(S(=O)(=O)c2cccs2)CCN1c1ccc([C@@](C)(O)C(F)(F)F)cc1` had a fCmax in the data set with Mus musculus [22] of 0.032 µM. Further, the Drug metabolism result in the data set with Liver microsome [23] and with Liver microsome [24] was “Active” each time. The compound also registered a fraction unbound in data set [25] of 0.037. The microsomal CLint at 1 µM in data set [13] is 353 µL/min/mg. In addition, the pEC50 in data set [14] was 5.75. For the same compound, in [5], the bioavailability stood at 7%. This compound showed a clearance in data set [26] of 68.3 mL/min/kg. For the same compound, the Ratio in data set [27] turned out to be 50. The compound also gave an MRT in [9] of 4.4 h. In [10], the Vd amounted to 8.3 L/kg.
